Measurements taken from ChEMBL document CHEMBL5104120, “Morpholine substituted quinazoline derivatives as anticancer agents against MCF-7, A549 and SHSY-5Y cancer cell lines and mechanistic studies” (RSC Med Chem, 2022).

How the values were obtained:
MCF7 [1] = test: Antiproliferative activity against human MCF7 cells assessed as inhibition of cell growth incubated for 72 hrs by SRB assay; assay type: functional, cell-based; conditions: MCF7, 72 h
HT-29 = test: Antiproliferative activity against human HT-29 cells assessed as inhibition of cell growth incubated for 72 hrs by SRB assay; assay type: functional, cell-based; conditions: HT-29, 72 h
A549 = test: Antiproliferative activity against human A549 cells assessed as inhibition of cell growth incubated for 48 hrs by MTT assay; assay type: functional, cell-based; conditions: A549, 48 h
How it was run: (§1)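 Cell lines from NCCS; ~8000 cells/well grown 24 h at 37 °C, 5% CO2, serum-starved 8 h to synchronize, then complete medium restored. Compounds applied at 1, 5, 10 and 25 μM in triplicate for 48 h. MTT added after medium removal, 4 h in dark; formazan dissolved in DMSO, absorbance at 590 nm read as % viability (mean ± S.D.); IC50 in μM.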

SH-SY5Y [2] = test: Antiproliferative activity against human SH-SY5Y cells assessed as inhibition of cell growth incubated for 48 hrs by MTT assay; assay type: functional, cell-based; how it was run: as §1
MCF7 [3] = test: Antiproliferative activity against human MCF7 cells assessed as inhibition of cell growth incubated for 48 hrs by MTT assay; assay type: functional, cell-based; conditions: MCF7, 48 h; how it was run: as §1
[4] = Cytotoxicity against human HEK293 cells assessed as inhibition of cell growth incubated for 48 hrs by MTT assay; assay type: toxicity, cell-based
SH-SY5Y [5] = test: Induction of apoptosis in human SH-SY5Y cells assessed as viable cells at 10 uM incubated for 48 hrs by AnnexinV staining based cytofluorimetric analysis (reference value: 98.6 %); assay type: functional; conditions: read-out: Activity
How it was run: (§2)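 SHSY5Y cells grown in 6-well plates and exposed to compounds at 10 μM for 48 h. Cells plus medium centrifuged at 1200 rpm for 5 min, washed in 1× PBS, then incubated with Annexin V/dead cell reagent 30 min at room temperature in dark. Annexin V […] populations quantified on a Muse cytofluorimetric analyzer.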

SH-SY5Y [6] = test: Induction of apoptosis in human SH-SY5Y cells assessed as necrotic cells at 10 uM incubated for 48 hrs by AnnexinV staining based cytofluorimetric analysis (reference value: 0 %); assay type: functional; how it was run: as §2
SH-SY5Y [7] = test: Cell cycle arrest in human SH-SY5Y cells assessed as cells in G0/G1 phase at 10 uM incubated for 48 hrs by PI staining based flow cytometry analysis (reference value: 53.2 %); assay type: functional
SH-SY5Y [8] = test: Cell cycle arrest in human SH-SY5Y cells assessed as cells in S phase at 10 uM incubated for 48 hrs by PI staining based flow cytometry analysis (reference value: 16.2 %); assay type: functional
SH-SY5Y [9] = test: Induction of apoptosis in human SH-SY5Y cells assessed as late apoptotic cells at 10 uM incubated for 48 hrs by AnnexinV staining based cytofluorimetric analysis (reference value: 0.24 %); assay type: functional; how it was run: as §2
SH-SY5Y [10] = test: Cell cycle arrest in human SH-SY5Y cells assessed as cells in G2 phase at 10 uM incubated for 48 hrs by PI staining based flow cytometry analysis (reference value: 31.1 %); assay type: functional
SH-SY5Y [11] = test: Induction of apoptosis in human SH-SY5Y cells assessed as early apoptotic cells at 10 uM incubated for 48 hrs by AnnexinV staining based cytofluorimetric analysis (reference value: 1.16 %); assay type: functional; how it was run: as §2
L1210 = test: Antiproliferative activity against mouse L1210 cells assessed as inhibition of cell growth incubated for 72 hrs by tryphan blue staining; assay type: functional, cell-based; conditions: L1210, 72 h
HeLa = test: Antiproliferative activity against human HeLa cells assessed as inhibition of cell growth incubated for 72 hrs by tryphan blue staining; assay type: functional, cell-based
B16 = test: Antiproliferative activity against mouse B16 cells assessed as inhibition of cell growth incubated for 72 hrs by tryphan blue staining; assay type: functional, cell-based; conditions: B16, 72 h
NIH3T3 = test: Antiproliferative activity against mouse NIH3T3 cells assessed as inhibition of cell growth incubated for 72 hrs by tryphan blue staining; assay type: functional, cell-based; conditions: NIH3T3, 72 h

| Compound | IC50 (A549) | IC50 (SH-SY5Y [2]) | IC50 (MCF7 [3]) | IC50 at 48 h [4] | further results |
| --- | --- | --- | --- | --- | --- |
| O=C1Nc2ccc(F)cc2/C1=N/Nc1nc(-c2ccccc2)nc2ccccc12 |  |  |  |  | IC50 (MCF7 [1]): 7.4 µM; IC50 (HT-29): 14.3 µM |
| c1ccc2[nH]c(-c3nc(N4CCOCC4)c4ccccc4n3)cc2c1 | 11.5 µM | 14.5 µM | > 25 µM |  |  |
| COc1ccc(-c2nc(N3CCOCC3)c3ccccc3n2)cc1 | 20.8 µM | > 25 µM | 5.01 µM | > 25 µM |  |
| COc1cc2c(c(OC)c1OC)-c1ccc(OC)c(=O)cc1[C@@H](NC(C)=O)CC2 [COLCHICINE] | 5.13 µM | 7.89 µM | 5.19 µM | > 25 µM |  |
| COc1cc(-c2nc(N3CCOCC3)c3ccccc3n2)cc(OC)c1OC | 8.55 µM | 3.36 µM | 3.15 µM |  | viability at 10 µM (SH-SY5Y [5]): 0.42%; Activity (SH-SY5Y [6]): 19.2%; Activity (SH-SY5Y [7]): 62.1%; Activity (SH-SY5Y [8]): 14.4%; Activity (SH-SY5Y [9]): 77.6%; Activity (SH-SY5Y [10]): 24.3%; Activity (SH-SY5Y [11]): 2.71% |
| FC(F)(F)c1ccc(-c2nc(N3CCOCC3)c3ccccc3n2)cc1 | 9.83 µM | 15.8 µM | 6.69 µM | > 25 µM |  |
| O=[N+]([O-])c1ccc(-c2nnc3c4cc(Cl)ccc4nc(N4CCOCC4)n23)s1 |  |  |  |  | IC50 (L1210): 0.58 µM; IC50 (HeLa): 6.43 µM; IC50 (B16): 0.24 µM; IC50 (NIH3T3): 2.74 µM |
| CN(C)c1ccc(-c2nc(N3CCOCC3)c3ccccc3n2)cc1 | 10.4 µM | 9.54 µM | 6.44 µM | > 25 µM | viability at 10 µM (SH-SY5Y [5]): 0.55%; Activity (SH-SY5Y [6]): 19%; Activity (SH-SY5Y [7]): 59%; Activity (SH-SY5Y [8]): 15.3%; Activity (SH-SY5Y [9]): 78.2%; Activity (SH-SY5Y [10]): 26.2%; Activity (SH-SY5Y [11]): 2.23% |
| N#Cc1ccc(-c2nc(N3CCOCC3)c3ccccc3n2)cc1 | 11.1 µM | > 25 µM | > 25 µM |  |  |
| CSc1ccc(-c2nc(N3CCOCC3)c3ccccc3n2)cc1 | 17.7 µM | 24.3 µM | 10.1 µM |  |  |

Continued, in another order:

| IC50 (A549) | IC50 (SH-SY5Y [2]) | IC50 (MCF7 [3]) | Compound | IC50 at 48 h [4] | further results |
| --- | --- | --- | --- | --- | --- |
| 10.8 µM | > 25 µM | > 25 µM | Fc1ccccc1-c1nc(N2CCOCC2)c2ccccc2n1 |  |  |
| 9.5 µM | 15.2 µM | 10.5 µM | CC(C)c1ccc(-c2nc(N3CCOCC3)c3ccccc3n2)cc1 |  |  |
| 9.47 µM | > 25 µM | > 25 µM | c1ccc(-c2nc(N3CCOCC3)c3ccccc3n2)cc1 |  |  |
| 12.5 µM | 20.7 µM | 5.57 µM | Oc1ccc(-c2nc(N3CCOCC3)c3ccccc3n2)cc1 | > 25 µM |  |
| 18.9 µM | 18 µM | 4.93 µM | Cc1ccc(-c2nc(N3CCOCC3)c3ccccc3n2)cc1 |  |  |
| 17.8 µM | 22 µM | > 25 µM | Fc1cccc(Cl)c1-c1nc(N2CCOCC2)c2ccccc2n1 |  |  |
